According to ChEMBL document CHEMBL4651341, “The discovery of a novel series of compounds with single-dose efficacy against juvenile and adult Schistosoma species” (PLoS Negl Trop Dis, 2021):
≈ marks a conversion by molar mass, not a printed value.

What was measured:
[1] = Mean half-life in Swiss albino male mice at 1 mg/kg per compound (administered iv in a mixture of 5 compounds to 3 mice) assessed by LCMS/MS.; assay type: ADME, organism-based; conditions: mouse, in vivo
Method in brief: (§1)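 Male Swiss albino mice (~30 g), 3 per experiment, mostly dosed as mixtures of 5 compounds iv via the lateral tail vein. Vehicle: 10% DMSO/90% 50 mM Na2HPO4 with 0.5% Tween-80. Plasma stored at −20 °C and quantified by LC-MS after acetonitrile precipitation.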

[2] = Mean time to peak plasma concentration in Swiss albino male mice at […] per compound (administered orally in a mixture of 5 compounds to 3 mice) assessed by LCMS/MS.; assay type: ADME, organism-based; conditions: mouse, po
Schistosoma mansoni [3] = assay: Concentration required to kill 50% of 42 day old worms 5 days after drug treatment.; assay type: functional, organism-based; conditions: Puerto Rican, 120 h
Method in brief: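 Adult S. mansoni were perfused from CD1 mice 6 weeks post-infection and washed. They were cultured 3 pairs per well in 1 mL DMEM with 2 mM glutamine, penicillin/streptomycin and 10% FCS […] at 37 °C, 5% CO2. Viability of individual worms was scored on day 5 (120 h).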

[4] = Mean plasma concentration at 24h in Swiss albino male mice at […] per compound (administered orally in a mixture of 5 compounds to 3 mice) assessed by LCMS/MS.; assay type: ADME, organism-based; conditions: mouse, po
[5] = Mean plasma concentration at 4h in Swiss albino male mice at […] per compound (administered orally in a mixture of 5 compounds to 3 mice) assessed by LCMS/MS.; assay type: ADME, organism-based; conditions: mouse, po
[6] = Percentage of parent compound remaining after incubation for 90 minutes with cyropreserved mouse hepatocytes at a concentration of 1uM compound and […], determined by LCMS; assay type: ADME, tissue-based, Hepatocyte; conditions: cryopreserved mouse hepatocytes, read-out: Stability
Method in brief: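 Compound was incubated at 1 µM final (2 µM working solution mixed 1:1 with hepatocyte suspension) in supplemented KHB pH 7.4. Conditions: 37 °C, 5% CO2, gentle mixing, duplicates. Reaction quenched with ice-cold acetonitrile containing standard; analysed by LC-MS/MS. % remaining = AUC at t / AUC at T0.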

Schistosoma mansoni [7] = assay: Concentration required to kill 50% of 21 day old worms 5 days after drug treatment.; assay type: functional, organism-based; conditions: Puerto Rican, 120 h
Method in brief: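 Juvenile S. mansoni (Puerto Rican strain) were perfused from CD1 mice 3 weeks post-infection and washed. They were cultured 6–8 per well in 200 µL DMEM with 2 mM glutamine, penicillin/streptomycin and 10% FCS at 37 °C, 5% CO2. Viability of individual worms was scored on day 5 after dosing (120 h).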

[8] = Mean AUC inf in Swiss albino male mice at 1 mg/kg per compound (administered iv in a mixture of 5 compounds to 3 mice) assessed by LCMS/MS.; assay type: ADME, organism-based; conditions: male, Swiss albino, mouse, in vivo
Method in brief: as §1, with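 “Tween-80. Blood sampled at 5, 15, 30 min and 1, 2, 4, 8, 24 h.” for “Tween-80.”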

[9] = Mean observed clearance in Swiss albino male mice at 1 mg/kg per compound (administered iv in a mixture of 5 compounds to 3 mice) assessed by LCMS/MS.; assay type: ADME, organism-based; conditions: male, Swiss albino, mouse, in vivo, read-out: Clearance (converted)
Method in brief: as §1, with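 “Tween-80. Blood sampled at 5, 15, 30 min and 1, 2, 4, 8, 24 h.” for “Tween-80.”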

[10] = Mean oral bioavailability in Swiss albino male mice at […] per compound (administered in a mixture of 5 compounds to 3 mice) assessed by LCMS/MS.; note: dose 2.5 mg/kg; assay type: ADME, organism-based; conditions: male, Swiss albino, mouse, in vivo, read-out: Bioavailability
[11] = Mean volume of distribution at steady state in Swiss albino male mice at 1 mg/kg per compound (administered iv in a mixture of 5 compounds to 3 mice) assessed by LCMS/MS.; assay type: ADME, organism-based; conditions: mouse, in vivo, read-out: Volume; method in brief: as §1
[12] = Solubility at 25 degC of compound (diluted from DMSO) in PBS at pH 7.4 determined after 24h (1h sonication, 22h shaking, 1h sonication) by LCMS/MS; assay type: physicochemical
[13] = Concentration required to kill 50% HepG2 cells as detected by MTT staining; assay type: toxicity, cell-based; conditions: homo sapiens, read-out: TC50 (the source's name)
[14] = Concentration required to kill 50% MRC-5 cells as detected by Alamar blue staining; assay type: toxicity, cell-based, MRC5; conditions: homo sapiens, read-out: TC50 (the source's name)

SMILES | half-life [1] [h] | Tmax [2] [h] | EC50 (Schistosoma mansoni [3]) [nM] | concentration at 24 h [4] [ng/mL] | concentration at 4 h [5] [ng/mL] | remaining at 1.5 h, 1 µM [6] [%] | EC50 (Schistosoma mansoni [7]) [nM] | AUC(0-inf) [8] [ng·h/mL] | clearance [9] [mL/min/kg] | bioavailability [10] [%] | Vd [11] [L/kg] | solubility kinetic at 24 h [12] [µM] | CC50 [13] [nM] | CC50 [14] [nM]
CC(C)c1nc2cnc(-c3ccc(F)c(C(F)(F)F)c3)cn2c1-c1ccc2[nH]ncc2c1 | 7.99 | 0.667 | 185 | 60.5 | 371 | 41.3 | 174 | 1440 | 5.83 | 81.8 | 3.16 |  |  | 
Fc1c(-c2c(C(F)(F)F)nc3cnc(-c4ccnc(C(F)(F)F)c4)cn23)ccc2[nH]ncc12 |  |  | 117 |  |  | 76.5 | 138 |  |  |  |  | 2.95 (≈ 1.38 µg/mL) | 7000 | 
CC1(c2nc3cnc(-c4ccc(F)c(C(F)(F)F)c4)cn3c2-c2c(F)cc(O)cc2F)CC1 | 8.48 | 0.25 | 56.3 | 7.01 | 76 | 41.7 | 79.6 | 528 | 15.9 | 55.6 | 9.19 | 32.8 (≈ 15.2 µg/mL) | 7900 | 
CCc1nc2cnc(-c3ccc(F)c(C(F)(F)F)c3)cn2c1-c1c(F)cc(O)cc1F | 10 | 0.25 | 52.8 | 12.3 | 50.3 | 36 | 51.4 | 464 | 18 | 47.7 | 8.79 | 1.5 (≈ 0.656 µg/mL) | 8300 | 
Fc1ccc(-c2cn3c(-c4ccc5[nH]ncc5c4F)c(C(F)(F)F)nc3cn2)cc1CC(F)(F)F | 2.75 | 0.5 | 11.9 | 0.971 | 57.2 | 55.8 | 10.4 | 328 | 25.5 | 52.5 | 3.28 | 0.0917 (≈ 0.0456 µg/mL) | 5300 | 
Fc1ccc(-c2cn3c(-c4ccc5[nH]ncc5c4F)c(C(F)(F)F)nc3cn2)cc1OC(F)(F)F | 22.1 | 1 | 16.9 | 165 | 358 | 94.2 | 20.8 | 2700 | 3.23 | 81 | 5.89 | 0.785 (≈ 0.392 µg/mL) | 12200 | 
Fc1ccc(-c2cn3c(-c4ccc5[nH]ncc5c4)c(C(F)(F)F)nc3cn2)cc1C(F)(F)F | 23.3 | 1.67 | 329 | 208 | 322 | 56.2 | 350 | 2730 | 3.08 | 91.3 | 6.69 |  |  | 
Oc1cc(F)c(-c2c(C3CC3)nc3cnc(-c4ccc(F)c(C(F)(F)C(F)(F)F)c4)cn23)c(F)c1 |  |  | 10.5 |  |  | 54.3 | 23.9 |  |  |  |  | 3.14 (≈ 1.57 µg/mL) | 9400 | 
CC(C)Oc1cccc(-c2ccc3nnc(-c4ccc(O)cc4)n3c2)c1 |  |  |  |  |  |  | > 25000 |  |  |  |  |  |  | > 50000
Oc1cc(F)c(-c2c(C3CCC3)nc3cnc(-c4ccc(F)c(C(F)(F)F)c4)cn23)c(F)c1 | 9.17 | 0.333 | 58.6 | 21.7 | 161 | 48.2 | 72.9 | 1060 | 7.9 | 48.6 | 4.74 | 51.6 (≈ 23.9 µg/mL) | 5700 | 
